Results reported in ChEMBL document CHEMBL1770105, “Discovery and evaluation of pyrazolo[1,5-a]pyrimidines as neuropeptide Y1 receptor antagonists” (Bioorg Med Chem Lett, 2011).
pIC50, pKi: −log10 of the molar value.

Experiments:
[1] = target: T1, Neuropeptide Y receptor type 1 (Homo sapiens, UniProt P25929); assay: Displacement of [125I]-PYY from human recombinant NPY Y1 receptor overexpressed in membrane of Sf9 cells
T1 sequence (P25929 whole entry): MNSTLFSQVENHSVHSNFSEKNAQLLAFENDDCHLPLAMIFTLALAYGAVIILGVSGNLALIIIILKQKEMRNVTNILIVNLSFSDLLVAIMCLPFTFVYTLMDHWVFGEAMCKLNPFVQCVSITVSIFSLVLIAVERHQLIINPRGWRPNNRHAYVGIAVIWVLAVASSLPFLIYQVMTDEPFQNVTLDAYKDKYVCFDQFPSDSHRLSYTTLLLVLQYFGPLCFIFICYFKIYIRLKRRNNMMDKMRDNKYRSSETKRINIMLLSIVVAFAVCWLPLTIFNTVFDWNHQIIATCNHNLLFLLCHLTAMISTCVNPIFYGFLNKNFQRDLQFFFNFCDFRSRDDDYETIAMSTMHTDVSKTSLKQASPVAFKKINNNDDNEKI
Summary of the method: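 Human Y1 receptor: 125I-PYY displacement on Sf9 membranes overexpressing recombinant hY1R. Ki values are single determinations run in triplicate.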

[2] = Ratio of fraction unbound drug level in brain to plasma in Mdr1a/1b knockout mouse to FVB mouse at 5 mg.kg, sc after 0.5 hrs; format: ADME, organism-based
Summary of the method: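 Brain and plasma levels measured in Mdr1a/1b knockout and wild-type FVB mice 0.5 h after a 5 mg/kg sc dose. Brain/plasma ratios calculated from unbound fractions, measured by equilibrium dialysis of brain homogenate and plasma. Result expressed as knockout B/P over FVB B/P.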

[3] = target: T1, Neuropeptide Y receptor type 1; assay: Antagonist activity at NPY Y1 receptor in human SK-N-MC cells assessed as inhibition of NPY-induced calcium mobilization by FLIPR assay; format: functional, cell-based
Summary of the method: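 SK-N-MC neuroblastoma cells plated at 25,000/well 4 days ahead, loaded with Fluo-3 for 1 h in 5% CO2, washed and resuspended in assay buffer (5 mM KCl, 115 mM NaCl, 0.96 mM NaH2PO4, 1 mM MgSO4, 2 mM CaCl2, 5 mM D-glucose) containing test compound.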

[4] = Plasma clearance in Sprague-Dawley rat at 1 mg/kg, iv and 3 mg/kg, po; format: ADME, organism-based
Summary of the method: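 Overnight-fasted, jugular-vein-cannulated SD rats (water ad libitum) dosed by oral gavage (3 mg/kg in 0.5% methyl cellulose, 2 mL/kg, n = 2) or iv via the jugular vein (1.0 mg/kg in 50% PEG, 1 mL/kg, n = 2).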

[5] = Fraction unbound in Sprague-Dawley rat plasma at 1 mg/kg, iv and 3 mg/kg, po; format: ADME, organism-based
[6] = system: Rattus norvegicus; assay: Unbound plasma clearance in Sprague-Dawley rat 1 mg/kg, iv and 3 mg/kg, po; format: ADME, organism-based; conditions: in vivo
[7] = system: Rattus norvegicus; assay: Antihypertensive activity in Sprague-Dawley rat assessed as inhibition of NPY-induced increase in arterial pressure at 3 mg/kg, iv; format: functional; conditions: Artery
Summary of the method: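 Overnight-fasted SD rats anesthetized with inactin (100 mg/kg ip), tracheal and femoral arterial/venous cannulae, on a heated pad. Arterial pressure and heart rate recorded every 5 s. NPY given as iv bolus every 15 min. After the third NPY bolus, compound given iv at 3 mg/kg in saline (1 mL/kg), followed by three further NPY injections.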

[8] = target: T2, Corticotropin-releasing factor receptor 1 (Homo sapiens, UniProt P34998); assay: Binding affinity to CRHR
T2 sequence (P34998 whole entry): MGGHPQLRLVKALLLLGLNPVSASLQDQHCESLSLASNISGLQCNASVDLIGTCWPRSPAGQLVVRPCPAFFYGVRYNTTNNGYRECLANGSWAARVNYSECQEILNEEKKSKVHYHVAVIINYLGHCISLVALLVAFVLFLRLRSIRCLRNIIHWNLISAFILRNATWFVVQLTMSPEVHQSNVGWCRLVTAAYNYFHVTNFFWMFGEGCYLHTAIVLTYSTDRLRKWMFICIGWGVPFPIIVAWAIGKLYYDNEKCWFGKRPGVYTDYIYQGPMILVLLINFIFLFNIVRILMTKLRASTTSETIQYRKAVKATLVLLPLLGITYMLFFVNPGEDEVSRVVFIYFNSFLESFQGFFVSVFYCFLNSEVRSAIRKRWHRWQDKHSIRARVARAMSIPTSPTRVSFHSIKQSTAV

SMILES | pKi [1] | Knockout-to-FVB ratio of unbound brain/plasma ratio [2] | further results
Cc1cc(NCCNC2CCOCC2)n2nc(C)c(-c3c(Cl)cccc3Cl)c2n1 | 8.15 |  | 
COc1cc(Cl)c(-c2c(C)nn3c(NCCNCCF)cc(C)nc23)c(Cl)c1 | 7.66 | 4 | 
COc1cc(Cl)c(-c2c(C)nn3c(NCCNCC(F)F)cc(C)nc23)c(Cl)c1 | 6.42 | 2 | 
COc1cc(Cl)c(-c2c(C)nn3c(NCC(C)NC4CCOCC4)cc(C)nc23)c(Cl)c1 (racemic) | 8.30 | 10 | 
CCCOc1cc(Cl)c(-c2c(C)nn3c(NCCNC4CCOCC4)cc(C)nc23)c(Cl)c1 | 8.10 |  | pIC50 [3]: 6.68; clearance [4]: 25 mL/min/kg; fraction unbound [5]: 0.011; CL [6]: 2273 mL/min/kg; inhibition in vivo at 3 mg/kg [7]: 0%
Cc1cc(C)c(-c2c(C)nn3c(NCCN)cc(C)nc23)c(C)c1 | 5.64 |  | pKi [8]: < 5.00
COc1ccc(CCNCCNc2cc(C)nc3c(-c4c(C)cc(C)cc4C)c(C)nn23)cc1 | 7.54 |  | 
